Laboratory results from ChEMBL document CHEMBL1156100, “Design and synthesis of a simplified inhibitor for XIAP-BIR3 domain” (Bioorg Med Chem Lett, 2009).
Activity calls are given as the source filed them. No cut-off for these calls is given here.

Target: T1, E3 ubiquitin-protein ligase XIAP (Homo sapiens, UniProt P98170)
Assay: Inhibition of XIAP BIR3 domain at 10 to 100 uM by competitive fluorescence polarization binding assay relative to 1 uM BV6 control

T1 sequence (P98170 whole entry, the tested form may be a part): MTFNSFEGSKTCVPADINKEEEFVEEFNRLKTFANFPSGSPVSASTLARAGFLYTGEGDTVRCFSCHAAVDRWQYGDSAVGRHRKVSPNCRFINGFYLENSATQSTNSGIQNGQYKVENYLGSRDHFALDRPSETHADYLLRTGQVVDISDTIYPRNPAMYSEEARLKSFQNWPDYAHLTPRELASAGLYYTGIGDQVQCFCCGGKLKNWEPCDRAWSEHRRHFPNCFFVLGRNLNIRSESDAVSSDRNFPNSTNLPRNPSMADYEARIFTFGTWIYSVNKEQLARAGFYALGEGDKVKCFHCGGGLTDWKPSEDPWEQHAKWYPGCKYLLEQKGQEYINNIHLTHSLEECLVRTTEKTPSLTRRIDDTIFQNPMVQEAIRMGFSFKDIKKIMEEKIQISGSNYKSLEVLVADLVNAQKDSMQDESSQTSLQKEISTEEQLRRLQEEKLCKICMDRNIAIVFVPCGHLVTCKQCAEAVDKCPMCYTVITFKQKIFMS

Activity	Compound
inactive	CN[C@@H](C)C(=O)Nc1nc2c(s1)CC[C@H]2C(=O)N[C@H]1CCCc2ccccc21
Active	CN[C@@H](C)C(=O)Nc1nc2c(s1)CC[C@H]2C(=O)N[C@@H]1CCCc2ccccc21
inactive	CN[C@@H](C)C(=O)Nc1nc2c(s1)CCC2C(=O)NC1CCCc2ccccc21 (mixture of isomers)
inactive	CN[C@@H](C)C(=O)Nc1nc2c(s1)CC[C@@H]2C(=O)NC1CCCc2ccccc21 (mixture of isomers)

Target: T1, E3 ubiquitin-protein ligase XIAP
Assay: Inhibition of XIAP BIR3 domain at 100 uM by competitive fluorescence polarization binding assay

Activity	Compound
inactive	CN[C@@H](C)C(=O)Nc1nc2c(s1)CCCCC2C(=O)NC(c1ccccc1)c1ccccc1 (stereo partly drawn)
inactive	C[C@H](N)C(=O)Nc1nc2c(s1)CCCCC2C(=O)NC(c1ccccc1)c1ccccc1 (stereo partly drawn)
inactive	CN[C@@H](C)C(=O)Nc1nc2c(s1)CCCCC2C(=O)NC1CCCc2ccccc21 (stereo partly drawn)
inactive	C[C@H](N)C(=O)Nc1nc2c(s1)CCCCC2C(=O)NC1CCCc2ccccc21 (stereo partly drawn)
inactive	C[C@H](N)C(=O)Nc1nc2c(s1)CCCCC2C(=O)NCc1ccccc1 (stereo partly drawn)
inactive	CN[C@@H](C)C(=O)Nc1nc2c(s1)CCCCC2C(=O)NCc1ccccc1 (stereo partly drawn)

Target: T1, E3 ubiquitin-protein ligase XIAP
Assay: Inhibition of XIAP BIR3 domain by competitive fluorescence polarization binding assay
Method in brief: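 Competitive fluorescence polarization displacement assay using the XIAP BIR3 domain, with BV6 run in parallel as the reference compound. Binding affinity is expressed as Ki.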

Ki	Compound
5.58 µM	CN[C@@H](C)C(=O)Nc1nc2c(s1)CC[C@H]2C(=O)N[C@@H]1CCCc2ccccc21
37 µM	CN[C@@H](C)C(=O)Nc1nc2c(s1)CCC2C(=O)NC1CCCc2ccccc21 (mixture of isomers)

Target: T1, E3 ubiquitin-protein ligase XIAP
Assay: Inhibition of XIAP BIR3 domain at 10 to 100 uM by competitive fluorescence polarization binding assay

Activity	Compound
Active	C[C@H](N)C(=O)Nc1nc2c(s1)CCC2C(=O)NC1CCCc2ccccc21 (stereo partly drawn)
Active	CN[C@@H](C)C(=O)Nc1nc2c(s1)CCC2C(=O)NC1CCCc2ccccc21 (mixture of isomers)
Active	C[C@H](N)C(=O)Nc1nc2c(s1)CCC2C(=O)NC(c1ccccc1)c1ccccc1 (stereo partly drawn)
Active	CN[C@@H](C)C(=O)Nc1nc2c(s1)CCC2C(=O)NCc1ccccc1 (stereo partly drawn)
Active	C[C@H](N)C(=O)Nc1nc2c(s1)CCC2C(=O)NCc1ccccc1 (stereo partly drawn)
Active	CN[C@@H](C)C(=O)Nc1nc2c(s1)CCC2C(=O)NC(c1ccccc1)c1ccccc1 (stereo partly drawn)
